{"source": "the RNAGym collection of RNA variant scans (doi:10.1126/science.aae0568)", "parents": {"B1": {"name": "tRNA (parent)", "chain": "GUUCCGUUGGCGUAAUGGUAACGCGUCUCCCUCCUAAGGAGAAGACUGCGGGUUCGAGUCCCGUACGGAACG"}}, "note": "Variants at the floor of the assay were thinned out.", "data": [{"variants_of": "B1", "assay": "yeast fitness relative to wild type (ratio to wild type); higher = fitter; tRNA-Arg(CCU), competitive growth, 37 C, YPD", "outline": "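The tRNA-Arg(CCU) gene variants were made by chemical synthesis with a 3% per-site mutation rate at 69 sites and inserted at the native genomic locus of Saccharomyces cerevisiae. After pooling, the strains were competed in YPD at 37°C for 24 hours in six parallel replicates. Gene amplicons from the start population and each end population were read by 100-nucleotide paired-end sequencing, and Darwinian fitness relative to wild type was taken from genotype frequency changes. Genotypes needed ≥ 100 starting reads, and estimates < 0.5 were set to 0.5.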", "values": [{"variant": "GUUCCGUUGGCGUAAUGGUAACGCGUCUCCCUCCUAAGGAGAAAACUGCAGGUUCGAGUCCCGUACGGAACG", "note": "[G44A G50A]", "yeast fitness": 0.891}, {"variant": "GUUCCGUUGGCGUAAUGGUAACGCGUCUCCCUCCUAAGGAGAAAACUGCCGGUUCGAGUCCCGUACGGAACG", "note": "[G44A G50C]", "yeast fitness": 0.623}, {"variant": "GUUCCGUUGGCGUAAUGGUAACGCGUCUCCCUCCUAAGGAGAAAACUGCGGAUUCGAGUCCCGUACGGAACG", "note": "[G44A G52A]", "yeast fitness": 0.827}, {"variant": "GUUCCGUUGGCGUAAUGGUAACGCGUCUCCCUCCUAAGGAGAAAACUGCGGAUUCGAGUCACGUACGGAACG", "note": "[G44A G52A C61A]", "yeast fitness": 0.565}, {"variant": "GUUCCGUUGGCGUAAUGGUAACGCGUCUCCCUCCUAAGGAGAAAACUGCGGCUUCGAGUCCCGUACGGAACG", "note": "[G44A G52C]", "yeast fitness": 0.504}, {"variant": "GUUCCGUUGGCGUAAUGGUAACGCGUCUCCCUCCUAAGGAGAAAACUGCGGGUUCAAGUCCCGUACGGAACG", "note": "[G44A G56A]", "yeast fitness": 1.05}, {"variant": "GUUCCGUUGGCGUAAUGGUAACGCGUCUCCCUCCUAAGGAGAAAACUGCGGGUUCCUGUCCCGUACGGAACG", "note": "[G44A G56C A57U]", "yeast fitness": 0.596}, {"variant": "GUUCCGUUGGCGUAAUGGUAACGCGUCUCCCUCCUAAGGAGAAAACUGCGGGUUCGAUUCCCGUACGGCACG", "note": "[G44A G58U A69C]", "yeast fitness": "≤ 0.5"}, {"variant": "GUUCCGUUGGCGUAAUGGUAACGCGUCUCCCUCCUAAGGAGAAAACUGCGGGUUCGAGUCCCAUACCGAACG", "note": "[G44A G63A G67C]", "yeast fitness": "≤ 0.5"}, {"variant": "GUUCCGUUGGCGUAAUGGUAACGCGUCUCCCUCCUAAGGAGAAAACUGCGGGUUCGAGUCCCGUACAGAACG", "note": "[G44A G67A]", "yeast fitness": 0.887}, {"variant": "GUUCCGUUGGCGUAAUGGUAACGCGUCUCCCUCCUAAGGAGAAAACUGCGGGUUCGAGUCCCGUACAGAGCG", "note": "[G44A G67A A70G]", "yeast fitness": 0.688}, {"variant": "GUUCCGUUGGCGUAAUGGUAACGCGUCUCCCUCCUAAGGAGAAAACUGCGGGUUCGAGUCCCGUACCGAACG", "note": "[G44A G67C]", "yeast fitness": 0.71}, {"variant": "GUUCCGUUGGCGUAAUGGUAACGCGUCUCCCUCCUAAGGAGAAAACUGCGGGUUCGAGUCCCGUACGCAACG", "note": "[G44A G68C]", "yeast fitness": 0.764}, {"variant": "GUUCCGUUGGCGUAAUGGUAACGCGUCUCCCUCCUAAGGAGAAAACUGCGGGUUCGAGUCCCGUACGUAACG", "note": "[G44A G68U]", "yeast fitness": 0.696}, {"variant": "GUUCCGUUGGCGUAAUGGUAACGCGUCUCCCUCCUAAGGAGAAAACGGGGGGUGCGAGUCCCGUACGGAACG", "note": "[G44A U47G C49G U54G]", "yeast fitness": "≤ 0.5"}, {"variant": "GUUCCGUUGGCGUAAUGGUAACGCGUCUCCCUCCUAAGGAGAAAACUGCGGGUACGAGUCCCGUACGGAACG", "note": "[G44A U54A]", "yeast fitness": 0.61}, {"variant": "GUUCCGUUGGCGUAAUGGUAACGCGUCUCCCUCCUAAGGAGAAAACUGCGGGUACGAGUCCCGUACGGAUCG", "note": "[G44A U54A A70U]", "yeast fitness": 0.549}, {"variant": "GUUCCGUUGGCGUAAUGGUAACGCGUCUCCCUCCUAAGGAGAAAACUGCGGGUCCGAGUCUCGUACGGCACG", "note": "[G44A U54C C61U A69C]", "yeast fitness": 0.627}, {"variant": "GUUCCGUUGGCGUAAUGGUAACGCGUCUCCCUCCUAAGGAGAAAACUGCGGGUUCGAGACCCGUACGGAACG", "note": "[G44A U59A]", "yeast fitness": 0.601}, {"variant": "GUUCCGUUGGCGUAAUGGUAACGCGUCUCCCUCCUAAGGAGAAAACUGCGGGUUCGAGCCCCGUACGGAACG", "note": "[G44A U59C]", "yeast fitness": 0.799}, {"variant": "GUUCCGUUGGCGUAAUGGUAACGCGUCUCCCUCCUAAGGAGAAAACUGCGGGUUCGAGUCCCGCACGGAACG", "note": "[G44A U64C]", "yeast fitness": 0.935}, {"variant": "GUUCCGUUGGCGUAAUGGUAACGCGUCUCCCUCCUAAGGAGAACCCUGCGGGUUCGAGUCCCGUACGGAACG", "note": "[G44C A45C]", "yeast fitness": 0.97}, {"variant": "GUUCCGUUGGCGUAAUGGUAACGCGUCUCCCUCCUAAGGAGAACGCUGCGGGUUCGAGUCCCGUACGGAGCG", "note": "[G44C A45G A70G]", "yeast fitness": 0.695}, {"variant": "GUUCCGUUGGCGUAAUGGUAACGCGUCUCCCUCCUAAGGAGAACGCUGCGGGUUCAAGUCCCGUACGGAACG", "note": "[G44C A45G G56A]", "yeast fitness": 1.01}, {"variant": "GUUCCGUUGGCGUAAUGGUAACGCGUCUCCCUCCUAAGGAGAACUCUGCGGGUUCGAGUCCCGUACGGAACG", "note": "[G44C A45U]", "yeast fitness": 0.905}, {"variant": "GUUCCGUUGGCGUAAUGGUAACGCGUCUCCCUCCUAAGGAGAACACUGCGGGUUCGCGUCCCGUACGGAACG", "note": "[G44C A57C]", "yeast fitness": 0.568}, {"variant": "GUUCCGUUGGCGUAAUGGUAACGCGUCUCCCUCCUAAGGAGAACACUGCGGGUUCGGGUCCCGUACGGAACG", "note": "[G44C A57G]", "yeast fitness": 0.895}, {"variant": "GUUCCGUUGGCGUAAUGGUAACGCGUCUCCCUCCUAAGGAGAACACUGCGGGUUCGUGUCCCGAACGCAACG", "note": "[G44C A57U U64A G68C]", "yeast fitness": "≤ 0.5"}, {"variant": "GUUCCGUUGGCGUAAUGGUAACGCGUCUCCCUCCUAAGGAGAACACUGCGGGUUCGAGUCCCGUCCGGAACG", "note": "[G44C A65C]", "yeast fitness": 0.742}, {"variant": "GUUCCGUUGGCGUAAUGGUAACGCGUCUCCCUCCUAAGGAGAACACUGCGGGUUCGAGUCCCGUGCGGAACG", "note": "[G44C A65G]", "yeast fitness": 1.06}, {"variant": "GUUCCGUUGGCGUAAUGGUAACGCGUCUCCCUCCUAAGGAGAACACUGCGGGUUCGAGUCCCGUACGGAGCG", "note": "[G44C A70G]", "yeast fitness": 0.954}, {"variant": "GUUCCGUUGGCGUAAUGGUAACGCGUCUCCCUCCUAAGGAGAACAAUGCGGGUUCGAGUCCCGUACGGAACG", "note": "[G44C C46A]", "yeast fitness": 1.01}, {"variant": "GUUCCGUUGGCGUAAUGGUAACGCGUCUCCCUCCUAAGGAGAACAAUGCGGGUUCGAGUCCCGUACGGUACG", "note": "[G44C C46A A69U]", "yeast fitness": 0.726}, {"variant": "GUUCCGUUGGCGUAAUGGUAACGCGUCUCCCUCCUAAGGAGAACAAUGCGGGUUCCAGUCCCGUACGGAACG", "note": "[G44C C46A G56C]", "yeast fitness": 0.543}, {"variant": "GUUCCGUUGGCGUAAUGGUAACGCGUCUCCCUCCUAAGGAGAACAGUGCGGGUUCGCGUCCCGUACGGAACG", "note": "[G44C C46G A57C]", "yeast fitness": "≤ 0.5"}, {"variant": "GUUCCGUUGGCGUAAUGGUAACGCGUCUCCCUCCUAAGGAGAACAGUGCGGGUUUGAGUCCCAUACGGAACG", "note": "[G44C C46G C55U G63A]", "yeast fitness": "≤ 0.5"}, {"variant": "GUUCCGUUGGCGUAAUGGUAACGCGUCUCCCUCCUAAGGAGAACACUGAGGGUUCGAGUCCCGUACGGAACG", "note": "[G44C C49A]", "yeast fitness": 0.625}, {"variant": "GUUCCGUUGGCGUAAUGGUAACGCGUCUCCCUCCUAAGGAGAACACUGGGGGUUCGAGUCCCGUACGGAACG", "note": "[G44C C49G]", "yeast fitness": 0.741}]}]}
